The source of these data is paper PMC7007330 (Molecular microbiology, 2019).

“Also recorded” adds a separate entry of the source. Like-named read-outs stand apart in the source and are kept apart here.

Test [1] has as its system wild-type Chlamydia trachomatis L2. Briefly: Growth curves with chemical inhibitors. It counts as cell-based. As to conditions: L929 cells; HQNO 1 μM, BKA 0.25 μM added at infection; 0-72 hpi.
In test [2] the test system is wild-type C. trachomatis L2. The experiment in a line: Immunofluorescence microscopy of infected L929 cells, wild-type. It counts as cell-based, Chlamydia trachomatis. In a few lines: (§1)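 L929 monolayers were grown to confluency on slides and infected with wild-type C. trachomatis L2 or RsbU* mutant. HQNO or BKA was added immediately after infection where indicated. At 24 and 72 hpi, cells were fixed in 100% methanol (10 min, RT), washed with HBSS then PBS, and stained with MicroTrack reagent (1:40 in PBS, 1 h 50 min, RT). Nuclei were stained with DAPI (10 min, RT, dark) and samples mounted in antifade. Imaging was by spinning-disk confocal at 150X, 7 Z-stacks, maximum projection.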

Test [3] deals with ATP translocases. The following applies: cited from earlier work.
The test system of test [4] is wild-type C. trachomatis L2. Briefly: Progeny assay. It counts as cell-based, Chlamydia trachomatis. As to conditions: L929 cells; BKA 0.25 μM, HQNO 1 μM; 36 hpi then passaged. The procedure, abridged:
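L929 cells were infected with C. trachomatis L2 wild-type or RsbU* strains, with BKA (0.25 μM) and HQNO (1 μM) added at infection where indicated. At 36 hpi, wells were either fixed and stained with MicroTrack reagent, or water-lysed and passaged onto fresh host monolayers, then fixed and stained 36 h later. IFUs were counted, and fold change was taken as post-passage IFUs relative to first-36 h IFUs.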

In test [5] the test system is RsbU* mutant. Briefly: Immunofluorescence microscopy of infected L929 cells, RsbU* mutant. As to conditions: 24 and 72 hours. It counts as cell-based, Chlamydia trachomatis. In a few lines: as §1
Test [6] addresses WT RsbU45–313 (Chlamydia trachomatis, UniProt A0A0H3MDU0). Type of test: binding. The following applies: for SPR dose-dependent binding curves: Figure S3; for binding in initial SPR screening: ligands at 100 μM and 1 mM.
For test [7], the system named is RsbU* mutant strain of C. trachomatis L2. The experiment in a line: Growth curves with chemical inhibitors. It counts as cell-based, Chlamydia trachomatis. The following applies: L929 cells; HQNO 1 μM added at infection.
The subject of test [8] is sodium-dependent NADH dehydrogenase. The following applies: low concentrations (1 μM); cited from earlier work.
Test [9] addresses T1, RsbU45–313 (Chlamydia trachomatis, UniProt A0A0H3MDU0). The experiment in a line: biochemical. It counts as binding.
The target in test [10] is T1, RsbU45–313. Briefly: Differential scanning fluorimetry. It counts as binding.
Test [11] deals with T2, RsbU45–313 R134A (Chlamydia trachomatis, UniProt A0A0H3MDU0, R134A).
T2 sequence (A0A0H3MDU0 45-313 R134A): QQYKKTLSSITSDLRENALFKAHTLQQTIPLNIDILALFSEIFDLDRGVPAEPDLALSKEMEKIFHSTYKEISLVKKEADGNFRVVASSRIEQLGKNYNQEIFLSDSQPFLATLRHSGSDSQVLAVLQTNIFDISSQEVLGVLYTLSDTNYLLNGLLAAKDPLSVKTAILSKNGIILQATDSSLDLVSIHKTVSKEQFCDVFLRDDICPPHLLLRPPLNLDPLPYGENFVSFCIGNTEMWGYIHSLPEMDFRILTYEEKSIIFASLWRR
Briefly: Surface plasmon resonance, R134A variant. It counts as binding. As to conditions: read-out: KD (estimated, steady state affinity), SPR, PBS.

Test [12] has as its target T3, RsbU45–313 K140A (Chlamydia trachomatis, UniProt A0A0H3MDU0, K140A).
T3 sequence (A0A0H3MDU0 45-313 K140A): T2 sequence (A0A0H3MDU0 45-313 R134A)
Briefly: Surface plasmon resonance, K140A variant. It counts as binding. As to conditions: read-out: KD (estimated, steady state affinity), SPR, PBS.

The target in test [13] is T4, RsbU45–313 K140A/R134A (Chlamydia trachomatis, UniProt A0A0H3MDU0, K140A/R134A).
T4 sequence (A0A0H3MDU0 45-313 R134A/K140A): T2 sequence (A0A0H3MDU0 45-313 R134A)
The experiment in a line: Surface plasmon resonance, K140A/R134A variant. As to conditions: read-out: KD (estimated, steady state affinity), SPR, PBS. Type of test: binding.

In test [14] the target is T5, RsbU45–313 Q137A (Chlamydia trachomatis, UniProt A0A0H3MDU0, Q137A).
T5 sequence (A0A0H3MDU0 45-313 Q137A): T2 sequence (A0A0H3MDU0 45-313 R134A)
Briefly: Surface plasmon resonance, Q137A variant. Type of test: binding. As to conditions: read-out: KD (estimated, steady state affinity), SPR, PBS.

Setting [15] is: 5 mM and 10 mM ligand, 10 μM RsbU45–313.

Regarding `CO[C@H](C/C=C\C=C\CC/C=C/C[C@H](C)/C=C/C(=C\C(=O)O)CC(=O)O)/C(C)=C\C=C(/C)C(=O)O` [BKA, bongkrekic acid], in test [1], the “growth of wild-type Chlamydia (secY vs rpp30 genome copies)” value is recorded as “decrease in the growth of wild-type Chlamydia”. Further, in test [2] (24 and 72 hours), the “morphology by confocal microscopy” value is “No obvious morphological abnormalities”. Also, the “inhibition of ATP translocases” value in [3] is “inhibit ATP translocases”. Besides, in [4], the “progeny production (IFUs)” value was “decrease in IFUs produced”. In test [5], the “levels of RsbU* Chlamydia or their dispersion within the host cell” value is given as “appeared to have no effect”.

Consider `O=C(O)CCC(=O)O` [succinate], for which the “SPR dose-dependent binding curves” value in test [6] is on record as “do not appear to be binding”.

Turning to `CCCCCCCc1cc(O)c2ccccc2[n+]1[O-]` [HQNO, 2-heptyl-4-hydrosyquinoline N-oxide], in [1], the “growth of wild-type Chlamydia (secY vs rpp30 genome copies)” value was “not statistically different from the RsbU* mutant growth at any time point; also recorded: marked reduction in growth”. Besides, the “inclusion morphology by confocal microscopy” value in [2] (24 hours post-infection) is “formed smaller inclusions and appear to contain fewer EBs”; in test [2] (72 hours post-infection), “inclusions that were grossly under-full”. For the same compound, the “progeny production (IFUs)” value in test [4] is “decrease in the number of IFUs produced compared to the initial infection”. In addition, the “growth of RsbU* mutant (secY vs rpp30 genome copies)” value in test [7] is “does not have an additive effect on the growth defect”. In addition, in test [5], the “levels of RsbU* Chlamydia or their dispersion within the host cell” value is “appeared to have no effect”. Besides, in [8], the “inhibition of sodium-dependent NADH dehydrogenase” value is “selectively inhibit”.

Consider `O=C(O)CC(O)C(=O)O` (stereo not shown) [malate], for which, in test [6], the “SPR dose-dependent binding curves” value is recorded as “show dose-dependent binding” and the “binding in initial SPR screening” value is recorded as “binding was only observed”. Binding in test [9] was characterised by a dissociation constant (Kd) of 22 µM. Besides, in [10] (setting [15]), the DSF temperature shift entry is “Significant stabilizing temperature shifts”.

For the compound `O=C(O)CC(=O)C(=O)O` [oxaloacetate], in test [6], the “SPR dose-dependent binding curves” value is “show dose-dependent binding” and the “binding in initial SPR screening” value is “binding was only observed”. The compound also yielded a Kd in [9] of 55.5 µM. The DSF temperature shift entry in [10] (highest ligand concentration tested, only in one of two biological replicates) is given as “significant positive temperature shift”.

`O=C(O)CCC(=O)C(=O)O` [alpha-ketoglutarate]: the Kd in [11] was 526 µM; in [12] it was 597 µM; in test [13], 558 µM; in [14], 548 µM; in [6] (read-out: KD (estimated, steady state affinity), SPR, WT RsbU45–313, PBS) it was 419 µM; in test [9] (read-out: KD (ITC), single trial, 30 μM protein, PBS, data not shown), 25.8 µM. For the same compound, the “SPR dose-dependent binding curves” value in test [6] is “show dose-dependent binding”. Moreover, the “binding in initial SPR screening” value in test [6] is on record as “binding was only observed”. Also, the DSF temperature shift result in test [10] (setting [15]) is recorded as “Significant stabilizing temperature shifts”.

In the case of `O=C(O)CC(=O)O` [malonate], the “SPR dose-dependent binding curves” value in test [6] is “do not appear to be binding”.
